≈ marks a conversion by molar mass, not a printed value.
Legend:
Format in all cases: functional
Staphylococcus aureus [1] = test: Antibacterial activity was determined against gram positive organism, Staphylococcus aureus UC76
How it was run: (§1)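 MIC (µg/mL) by standard microtitration against a panel of 10 Gram-positive and Gram-negative organisms; values averaged from multiple experiments.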

Streptococcus pneumoniae = test: Antibacterial activity was determined against gram positive organism, Streptococcus pneumoniae SV-1; conditions: Streptococcus pneumoniae; read-out: MIC; how it was run: as §1
[2] = molecular target: DNA gyrase (Escherichia coli) (UniProt P0AES6+P0AES4); test: Minimum inhibitory concentration against Escherichia coli DNA-gyrase in supercoiling assay
Enterococcus faecalis = test: Antibacterial activity was determined against gram positive organism, Streptococcus faecalis MGH-2; conditions: Enterococcus faecalis; read-out: MIC; how it was run: as §1
Escherichia coli [3] = test: Antibacterial activity was determined against gram negative organism, Escherichia coli vogel; conditions: Escherichia coli; read-out: MIC; how it was run: as §1
Escherichia coli [4] = test: The in vivo potency was determined in female charles river CD-1 mice infected with Escherichia coli after sc administration; conditions: Escherichia coli, sc; read-out: PD50
How it was run: (§2)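 Acute lethal systemic infection in female CD-1 mice, 16 mice per route; single subcutaneous dose given at the time of challenge; median protective dose (PD50, mg/kg) determined.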

Escherichia coli [5] = test: The in vivo potency was determined in female charles river CD-1 mice infected with Escherichia coli after peroral administration; conditions: for ED50: Escherichia coli, po, read-out: PD50
How it was run: (§3)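 Acute lethal systemic infection in female CD-1 mice, 16 mice per route; single dose given orally by gavage at the time of challenge; median protective dose (PD50, mg/kg) determined.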

Staphylococcus aureus [6] = test: Antibacterial activity was determined against gram positive organism, Staphylococcus aureus H228; conditions: Staphylococcus aureus; read-out: MIC; how it was run: as §1
Klebsiella pneumoniae = test: Antibacterial activity was determined against gram negative organism, Klebsiella pneumoniae MGH-2; conditions: Klebsiella pneumoniae; read-out: MIC; how it was run: as §1
Streptococcus pyogenes [7] = test: Antibacterial activity was determined against gram positive organism, Streptococcus pyogenes C203; conditions: Streptococcus pyogenes; read-out: MIC; how it was run: as §1
Pseudomonas aeruginosa = test: Antibacterial activity was determined against gram negative organism, Pseudomonas aeruginosa UI-18; conditions: Pseudomonas aeruginosa; read-out: MIC; how it was run: as §1
Bacteria [8] = test: MIC ratio measured as the mean MICs of gram-positive bacteria
How it was run: (§4)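 Geometric mean of the microtitration MICs (µg/mL) over the Gram-negative organisms, and separately over the Gram-positive organisms, of the 10-strain panel; individual MICs averaged from multiple experiments.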

Bacteria [9] = test: Antibacterial activity was determined against gram negative organism, Providencia rettgeri. M1771; conditions: Bacteria; read-out: MIC; how it was run: as §1
Enterobacter cloacae = test: Antibacterial activity was determined against gram negative organism, Enterobacter cloacae MA2646; conditions: Enterobacter cloacae; read-out: MIC
Bacteria [10] = test: MIC ratio measured as the mean MICs of gram-negative bacteria; how it was run: as §4
Streptococcus pyogenes [11] = test: The in vivo potency was determined in female charles river CD-1 mice infected with Streptococcus pyogenes after peroral administration; conditions: Streptococcus pyogenes, po; read-out: PD50; how it was run: as §3
Streptococcus pyogenes [12] = test: The in vivo potency was determined in female charles river CD-1 mice infected with Streptococcus pyogenes after sc administration; conditions: Streptococcus pyogenes, sc; read-out: PD50; how it was run: as §2
[13] = Staphylococcus aureus, read-out: MIC

Compound	MIC (Staphylococcus aureus [1]; [13]) [µg/mL]	MIC (Streptococcus pneumoniae) [µg/mL]	MIC [2] [µg/mL]	MIC (Enterococcus faecalis) [µg/mL]	MIC (Escherichia coli [3]) [µg/mL]	ED50 (Escherichia coli [4]) [mg/kg]	ED50 (Escherichia coli [5]) [mg/kg]	MIC (Staphylococcus aureus [6]) [µg/mL]	MIC (Klebsiella pneumoniae) [µg/mL]	MIC (Streptococcus pyogenes [7]) [µg/mL]	MIC (Pseudomonas aeruginosa) [µg/mL]	Geometric mean MIC over Gram-positive bacteria (µg/mL) (Bacteria [8])	MIC (Bacteria [9]) [µg/mL]	MIC (Enterobacter cloacae) [µg/mL]	Geometric mean MIC over Gram-negative bacteria (µg/mL) (Bacteria [10])	MIC (Staphylococcus aureus [1]) [µg/mL]	ED50 (Streptococcus pyogenes [11]) [mg/kg]	ED50 (Streptococcus pyogenes [12]) [mg/kg]	PD50 (Escherichia coli [5]) [mg/kg]
CC1CN(c2c(F)cc3c(=O)c(C(=O)O)cn(C4CC4)c3c2F)CCN1 (centres undefined)	0.1 (≈ 0.275 µM)	0.4 (≈ 1.1 µM)	1 (≈ 2.75 µM)	0.4 (≈ 1.1 µM)	0.025 (≈ 0.0688 µM)	0.4	0.8	0.2 (≈ 0.55 µM)	0.025 (≈ 0.0688 µM)	0.4 (≈ 1.1 µM)	0.4 (≈ 1.1 µM)	0.26	0.1 (≈ 0.275 µM)	0.05 (≈ 0.138 µM)	0.066				
Nc1c(F)c(N2CCNCC2)cc2c1c(=O)c(C(=O)O)cn2C1CC1	0.025 (≈ 0.0722 µM)	0.1 (≈ 0.289 µM)	1 (≈ 2.89 µM)	0.1 (≈ 0.289 µM)	0.013 (≈ 0.0375 µM)	0.3	4	0.1 (≈ 0.289 µM)	0.025 (≈ 0.0722 µM)	0.2 (≈ 0.577 µM)	0.8 (≈ 2.31 µM)	0.087	0.025 (≈ 0.0722 µM)	0.013 (≈ 0.0375 µM)	0.038				
O=C(O)c1cn(C2CC2)c2c(Cl)c(N3CCNCC3)c(F)cc2c1=O	0.05 (≈ 0.137 µM)	0.1 (≈ 0.273 µM)	0.5 (≈ 1.37 µM)	0.4 (≈ 1.09 µM)	0.025 (≈ 0.0683 µM)	0.4	0.8	0.1 (≈ 0.273 µM)	0.05 (≈ 0.137 µM)	0.2 (≈ 0.547 µM)	0.4 (≈ 1.09 µM)	0.13	0.1 (≈ 0.273 µM)	0.025 (≈ 0.0683 µM)	0.066				
CCNCC1CCN(c2c(F)c(N)c3c(=O)c(C(=O)O)cn(C4CC4)c3c2Cl)C1 (centres undefined)		0.025 (≈ 0.0591 µM)	1 (≈ 2.36 µM)	0.1 (≈ 0.236 µM)	0.1 (≈ 0.236 µM)	3	32	0.1 (≈ 0.236 µM)	0.4 (≈ 0.946 µM)	0.025 (≈ 0.0591 µM)	1.6 (≈ 3.78 µM)		0.8 (≈ 1.89 µM)	0.2 (≈ 0.473 µM)		0.025 (≈ 0.0591 µM)	31	4	
CC1CN(c2c(F)cc3c(=O)c(C(=O)O)cn(C4CC4)c3c2F)CC(C)N1 (centres undefined)	0.05 (≈ 0.132 µM)	0.4 (≈ 1.06 µM)	2.5 (≈ 6.62 µM)	0.4 (≈ 1.06 µM)	0.05 (≈ 0.132 µM)	0.4		0.2 (≈ 0.53 µM)	0.1 (≈ 0.265 µM)	0.4 (≈ 1.06 µM)	0.4 (≈ 1.06 µM)	0.23	0.2 (≈ 0.53 µM)	0.05 (≈ 0.132 µM)	0.11				0.8
CCNCC1CCN(c2cc3c(cc2F)c(=O)c(C(=O)O)cn3C2CC2)C1 (centres undefined)	0.013 (≈ 0.0348 µM)	0.2 (≈ 0.536 µM)	1 (≈ 2.68 µM)	0.2 (≈ 0.536 µM)	0.2 (≈ 0.536 µM)	2	35	0.4 (≈ 1.07 µM)	0.2 (≈ 0.536 µM)	0.05 (≈ 0.134 µM)	1.6 (≈ 4.28 µM)	0.1	0.8 (≈ 2.14 µM)	0.4 (≈ 1.07 µM)	0.46				
CC1CN(c2c(F)cc3c(=O)c(C(=O)O)cn(C4CC4)c3c2Cl)CCN1 (centres undefined)	0.05 (≈ 0.132 µM)	0.2 (≈ 0.527 µM)	2.5 (≈ 6.58 µM)	0.2 (≈ 0.527 µM)	0.025 (≈ 0.0658 µM)	0.2	0.6	0.2 (≈ 0.527 µM)	0.05 (≈ 0.132 µM)	0.2 (≈ 0.527 µM)	0.8 (≈ 2.11 µM)	0.15	0.2 (≈ 0.527 µM)	0.025 (≈ 0.0658 µM)	0.087		6	3	
CC1CN(c2cc3c(cc2F)c(=O)c(C(=O)O)cn3C2CC2)CC(C)N1 (centres undefined)	0.05 (≈ 0.139 µM)	0.2 (≈ 0.556 µM)	1 (≈ 2.78 µM)	0.2 (≈ 0.556 µM)	0.025 (≈ 0.0696 µM)	0.4	0.7	0.2 (≈ 0.556 µM)	0.05 (≈ 0.139 µM)	0.2 (≈ 0.556 µM)	0.4 (≈ 1.11 µM)	0.15	0.2 (≈ 0.556 µM)	0.025 (≈ 0.0696 µM)	0.076		15	12	

From ChEMBL document CHEMBL1125826, “Synthesis and biological activity of 5-amino- and 5-hydroxyquinolones, and the overwhelming influence of the remote N1-substituent in determining the structure-activity relationship” (1991)
